Compounds with a hit are over-represented: about 1.6% of the library has one in this group of screens.
Beta2AR agonist: agonists of human beta-2 adrenergic receptor inducing internalization; Am2.2-beta2AR cells, FAP receptor internalization, flow cytometry; P07550; response, % (concentration not given with the values); 340,000 compounds, 0.43% hits;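 active = response above a set limit, near 3 SD of response in nonfluorescent compounds, cut at about 42% in these data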
NOD2-RIPK2 inh: NOD2-RIPK2 protein interaction inhibition | O43353 | CHO BLA complementation NOD2-RIPK2, CCF4 ratio | inhibition, % at 4.98 µM | 360,000 compounds, 0.38% hits | AID 624267; in the data active = inhibition above about 21%;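 also: 0% = vehicle only and 100% = reference blocker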
TLR9-MyD88 inh: inhibitors of human TLR9-MyD88 binding; CHO BLA complementation TLR9-MyD88, CCF4 FRET ratio; inhibition, % at 4.98 µM; 340,000 compounds, 0.21% hits;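 active = inhibition above the mean over all tested compounds plus 3 SD, cut at about 21% in these data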;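 also: 0% = DMSO only wells and 100% = clavulanate BLA inhibitor control wells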
TLR4-MyD88 BLA: blocks binding of human TLR4 to MyD88; inhibition, % at 8.4 µM; 200,000 compounds, 0.18% hits; HeLa CL3-4 TLR4/MyD88 BLA complementation, FRET ratio; AID 861; O00206+Q99836; in the data active = inhibition above about 25%;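 also: 0% = vehicle and 100% = reference inhibitor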
ABHD5-PLIN5 inh: ABHD5-PLIN5 protein interaction inhibition; Q00G26+Q8WTS1; Split G. princeps luciferase complementation, luminescence, 4 h; inhibition, % at 4 µM; 360,000 compounds, 0.78% hits; AID 602281;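 active = inhibition above the mean inhibition across every tested compound plus 3 SD, cut at about 22% in these data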;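 also: 0% = DMSO only wells and the 100% control is not disclosed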
Target sequence (Q00G26 whole entry, looked up): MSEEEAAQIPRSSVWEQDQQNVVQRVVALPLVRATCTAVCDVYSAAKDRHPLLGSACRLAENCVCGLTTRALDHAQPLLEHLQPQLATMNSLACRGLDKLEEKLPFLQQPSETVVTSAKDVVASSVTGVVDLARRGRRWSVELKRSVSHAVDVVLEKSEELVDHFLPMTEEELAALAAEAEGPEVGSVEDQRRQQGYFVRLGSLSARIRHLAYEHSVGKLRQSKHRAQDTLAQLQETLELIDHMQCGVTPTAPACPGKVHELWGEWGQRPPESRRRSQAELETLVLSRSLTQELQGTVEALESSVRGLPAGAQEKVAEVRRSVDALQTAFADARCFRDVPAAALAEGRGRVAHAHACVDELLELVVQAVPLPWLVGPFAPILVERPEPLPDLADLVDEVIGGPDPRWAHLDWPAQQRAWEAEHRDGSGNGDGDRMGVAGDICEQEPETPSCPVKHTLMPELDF
Target sequence (Q8WTS1 whole entry, looked up): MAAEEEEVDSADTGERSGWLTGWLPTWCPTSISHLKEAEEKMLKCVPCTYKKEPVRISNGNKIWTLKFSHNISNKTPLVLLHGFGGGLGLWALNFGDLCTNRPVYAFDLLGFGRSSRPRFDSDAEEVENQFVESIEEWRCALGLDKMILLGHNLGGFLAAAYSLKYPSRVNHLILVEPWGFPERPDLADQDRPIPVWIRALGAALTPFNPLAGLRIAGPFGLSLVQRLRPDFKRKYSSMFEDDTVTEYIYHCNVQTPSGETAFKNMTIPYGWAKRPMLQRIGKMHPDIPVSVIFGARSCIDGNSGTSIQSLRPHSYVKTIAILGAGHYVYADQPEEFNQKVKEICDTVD
Dynein transport: blocks dynein driven cargo transport along microtubules | 3617.4 mouse cells, GR-EGFP nuclear translocation imaging; test concentration mostly 20 µM; stimulated with dexamethasone, 1 µM; hits give low values | z-score, hits read low | 220,000 compounds, 0.47% hits;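 active = plate z-score of nuclear minus cytoplasmic receptor signal below a set negative limit, without overly bright fluorescence or cell loss, cut at about -3.5 in these data, passing the limit was not always enough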;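 also: z-score of nuclear minus cytoplasmic ring GR-EGFP intensity difference per well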
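medium = tetracycline-free induction medium containing charcoal-stripped FBS | also added = 1.0 µM final dexamethasone stimulus | schedule = 48 h induction, 1 h compound, 30 min dex at 37 °C | technique = fixed, Hoechst-stained cells imaged at 10x for EGFP | measure = GR-EGFP nuclear translocation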
ABHD5 PLIN5 conf: confirmation of human ABHD5-PLIN5 interaction inhibitors; biochemical ABHD5-PLIN5 interaction, luminescence; shares compounds with ABHD5-PLIN5 inh; 2,200 compounds, 67% hits; inhibition, % at 4 µM; in the data active = inhibition above about 23%;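 also: 0% = DMSO vehicle wells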
HNF4 split-luc: HNF4 split-luciferase signal hit, counter-screen. inhibition, % at 4 µM. AID 651674. shares compounds with ABHD5-PLIN5 inh. 2,200 compounds, 77% hits. HNF4 dimerization, luminescence, biochemical;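 active = mean inhibition across replicate wells exceeding the computed hit threshold, cut at about 13% in these data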;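 also: light from luciferase halves that rejoin when HNF4 fusion proteins dimerize; 0% = DMSO only wells and the 100% control is not given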
* marks the source's active call; other numbers are inactive results; x = not tested or not shown.

SMILES	Beta2AR agonist	NOD2-RIPK2 inh	TLR9-MyD88 inh	TLR4-MyD88 BLA	ABHD5-PLIN5 inh	Dynein transport	ABHD5 PLIN5 conf	HNF4 split-luc
CC(C(=O)NC1CCCC1)n1c(-c2ccncc2)nc2ccccc21 (configuration not stated)	x	4	x	x	-6	x	x	x
CSc1nnc(C)c(/C=C/Nc2ccc(F)cc2F)n1	5	-16	10	3	1	0.37	x	x
Oc1c(CNc2ccccc2)cc(COCc2ccccc2)c2cccnc12	4	-4	6	x	10	x	x	x
C=C1C[C@@H]2C[C@@H]2CN(S(=O)(=O)c2ccc(C)cc2)[C@@H]1c1ccco1	x	-1	x	x	5	x	x	x
O=C(COc1ccccc1)Nc1ccc(S(=O)(=O)N2CCCCCC2)cc1	6	-1	11	5	-3	1.2	x	x
O=C1C=CC(n2cc(F)c(=O)[nH]c2=O)O1 (configuration not stated)	x	-1	6	x	31*	x	42*	33*
O=C(Cc1cccc(NC(=O)C2CCCN(C(=O)C3CCCC3)C2)c1)Nc1ccc(C(=O)N2CCOCC2)cc1 (configuration not stated)	-3	-1	7	x	1	x	x	x
C#CCOC(=O)c1cc(Cl)c(=O)n(Cc2ccc(Cl)cc2Cl)c1	-3	-6	2	x	6	x	x	x
CCc1nnc(NC(=O)c2cccc(S(=O)(=O)N3CCN(C)CC3)c2)s1	x	8	-5	x	0	x	x	x
O=C1/C(=C\c2ccco2)CCC/C1=C\c1ccco1	-5	0	-1	1	49*	-2.3	56*	82*
CC(C)C[C@H]1CNC(=S)N1C[C@H]1CCCN1C[C@H](CC(C)C)N1C[C@H](Cc2ccc(O)cc2)N(CCc2ccccc2)C1=S	x	7	x	x	26*	x	3	11
COc1cccc2c1C(=O)C=C(C)C2=O	12	8	-14	2	37*	-2.9	57*	64*
COCCNC(=O)C1(C)CCCN(Cc2ccccc2N(C)C)C1 (configuration not stated)	x	-4	x	x	-10	x	x	x
COc1cccc(NC(=O)CCC2CCN(C(=O)c3ccc(C(C)=O)s3)CC2)c1	-3	-8	8	x	1	x	x	x
OC(c1ccc(Cl)c(Cl)c1)c1ncc(-c2ccccc2C(F)(F)F)[nH]1 (configuration not stated)	x	14	x	x	-10	x	x	x
COC(=O)c1ccc(C(C(=O)NC2CCCCC2)N(Cc2ccc(F)cc2)C(=O)Cc2cccs2)cc1 (configuration not stated)	6	-3	-6	2	1	-0.77	x	x
COc1cccc(-c2cnc3c(NC=O)cc(-c4ccoc4)cn23)c1	x	0	x	x	26*	x	30*	37*
O=C(O)C(Cc1ccccc1)N1C(=O)C=CC1=O (configuration not stated)	x	6	-1	x	75*	x	67*	107*
O=C1Nc2ccccc2/C1=C/C(=O)c1cccs1	41	13	-3	5	32*	-1.5	57*	94*
Cc1ccc(N(CC(=O)NC(C)(C)C)C(=O)CCC(=O)Nc2ccccn2)cc1	x	3	-1	x	3	x	x	x
COCCn1c(SCC(=O)NCC2CCCO2)nc2c([nH]c3ccccc32)c1=O (configuration not stated)	-9	5	-10	x	2	x	x	x
O=C(/C=C/c1ccccc1)c1ccc(NC2=NCCCS2)cc1	-2	13	3	-3	62*	-0.61	72*	62*
O=C(/C=C/c1cccc([N+](=O)[O-])c1)c1ccco1	7	4	-4	x	71*	x	97*	97*
COc1ccc(/C=C2/CSC/C(=C/c3ccc(OC)c(OC)c3)C2=O)cc1OC	0	8	-1	x	55*	x	81*	68*
Cc1cc(N2CCN(c3ccc(C(F)(F)F)cc3[N+](=O)[O-])CC2)c2ccccc2n1	-15	2	9	x	7	x	x	x
SMILES	Beta2AR agonist	NOD2-RIPK2 inh	TLR9-MyD88 inh	TLR4-MyD88 BLA	ABHD5-PLIN5 inh	Dynein transport	ABHD5 PLIN5 conf	HNF4 split-luc
COc1cc(/C=N/NC(=S)Nc2cccc(S(=O)(=O)N(C)C)c2)cc(OC)c1O	-4	-3	10	15	-5	0.062	x	x
O=C(NS(=O)(=O)Oc1ccccc1F)OC[C@@H]1CCCN2CCCCC12 (some centres not stated)	2	-12	-2	x	-5	x	x	x
Cc1ccc(-c2ccc(C3C(C#N)=C(N)Oc4n[nH]c(C)c43)o2)cc1 (configuration not stated)	17	-7	-1	-2	24*	0.99	26*	44*
C=CCn1c(=S)[nH]c2scc(-c3ccc(C)o3)c2c1=O	11	-7	-3	-12	32*	1.2	22	66*
CN(C(=O)c1cccc(NC(=O)Cc2cccc(NC(=O)C3CCN(C(=O)C4CCCCC4)CC3)c2)c1)C1CCC1	-2	16	9	x	-3	x	x	x
COc1ccc(/C=C\C(=O)c2c(O)ccc3c(C)cc(=O)oc23)cc1	2	-2	-10	2	47*	-3.1	61*	44*
C#CCN(C[C@@H]1[C@@H](OC(=O)NC2CC2)[C@@H](OC(=O)NC2CC2)Cn2c(=O)n(CCCCCC)c(=O)n21)S(=O)(=O)c1ccc(C)cc1	x	8	0	x	-3	x	x	x
COc1ccc(C(=O)/C=C2/C(=O)Nc3ccccc32)cc1OC	-20	10	5	x	43*	x	53*	85*
Cc1nc2ccccc2c(=O)n1Cc1ccco1	0	-4	x	x	-1	-0.44	x	x
CCOC(=O)C1=CC[C@@H](c2ccccc2)N(S(=O)(=O)c2ccc(C)cc2)[C@@H]1C#N	x	5	x	x	48*	x	50*	58*
Cc1[nH]nc2c1C(c1ccc(-c3ccc(Cl)cc3)o1)C(C#N)=C(N)O2 (configuration not stated)	-1	5	-4	-5	28*	0.7	17	44*
Cc1ccc(NC(=O)c2cc(-c3ccc(C)o3)nc3ccccc23)cc1	3	-9	-5	-4	35*	-0.87	38*	40*
COc1cccc(C(=O)C(CCC#N)c2ccccc2)c1 (configuration not stated)	x	-4	-5	x	5	x	x	x
CSCCC(NC(=O)c1ccccc1Cl)C(=O)N1CCN(c2ccccn2)CC1 (configuration not stated)	-7	-7	-4	x	2	x	x	x
CCCCNC(=O)C1(C)CCC(=O)N1C1CC1 (configuration not stated)	x	2	x	x	5	x	x	x

High-throughput results: PubChem BioAssay, several laboratories
